Experimental data reported in PMC9273405 (Burns & Trauma, 2022).

How the values were obtained:
[1] = test system: full-thickness injury skin wounds in mice; assay: Full-thickness injury skin wound healing in mice; type: in vivo, mouse
Outline: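 Mice were anaesthetised with 1% pentobarbital sodium (0.1 ml/20 g) and given two round 8 × 8 mm dorsal skin wounds. Wounds were treated topically twice daily with 20 μl of vehicle, peptide (0.5, 5 or 50 nM) or EGF (50 nM). Residual wound area was measured from images as a percentage of initial area. New epidermis and granulation tissue thickness were measured from H&E sections on days 4 and 8. Six mice per group.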

[2] = test system: scald wounds in mice skin; assay: Scald wound repair in mouse skin; type: in vivo; details: 50 nM; for re-epithelialization rate: scald wound

B1: epidermal growth factor (protein, UniProt P01133 23-1207, looked up)
Pro-epidermal growth factor: PQHWSCPEGTLAGNGNSTCVGPAPFLIFSHGNSIFRIDTEGTNYEQLVVDAGVSVIMDFHYNEKRIYWVDLERQLLQRVFLNGSRQERVCNIEKNVSGMAINWINEEVIWSNQQEGIITVTDMKGNNSHILLSALKYPANVAVDPVERFIFWSSEVAGSLYRADLDGVGVKALLETSEKITAVSLDVLDKRLFWIQYNREGSNSLICSCDYDGGSVHISKHPTQHNLFAMSLFGDRIFYSTWKMKTIWIANKHTGKDMVRINLHSSFVPLGELKVVHPLAQPKAEDDTWEPEQKLCKLRKGNCSSTVCGQDLQSHLCMCAEGYALSRDRKYCEDVNECAFWNHGCTLGCKNTPGSYYCTCPVGFVLLPDGKRCHQLVSCPRNVSECSHDCVLTSEGPLCFCPEGSVLERDGKTCSGCSSPDNGGCSQLCVPLSPVSWECDCFPGYDLQLDEKSCAASGPQPFLLFANSQDIRHMHFDGTDYGTLLSQQMGMVYALDHDPVENKIYFAHTALKWIERANMDGSQRERLIEEGVDVPEGLAVDWIGRRFYWTDRGKSLIGRSDLNGKRSKIITKENISQPRGIAVHPMAKRLFWTDTGINPRIESSSLQGLGRLVIASSDLIWPSGITIDFLTDKLYWCDAKQSVIEMANLDGSKRRRLTQNDVGHPFAVAVFEDYVWFSDWAMPSVMRVNKRTGKDRVRLQGSMLKPSSLVVVHPLAKPGADPCLYQNGGCEHICKKRLGTAWCSCREGFMKASDGKTCLALDGHQLLAGGEVDLKNQVTPLDILSKTRVSEDNITESQHMLVAEIMVSDQDDCAPVGCSMYARCISEGEDATCQCLKGFAGDGKLCSDIDECEMGVPVCPPASSKCINTEGGYVCRCSEGYQGDGIHCLDIDECQLGEHSCGENASCTNTEGGYTCMCAGRLSEPGLICPDSTPPPHLREDDHHYSVRNSDSECPLSHDGYCLHDGVCMYIEALDKYACNCVVGYIGERCQYRDLKWWELRHAGHGQQQKVIVVAVCVVVLVMLLLLSLWGAHYYRTQKLLSKNPKNPYEESSRDVRSRRPADTEDGMSSCPQPWFVVIKEHQDLKNGGQPVAGEDGQAADGSMQPTSWRQEPQLCGMGTEQGCWIPVSSDKGSCPQVMERSFHMPSYGTQTLEGGVEKPHSLLSANPLWQQRALDPPHQMELTQ
modifications: Pro-epidermal growth factor
skin wound healing rate ([1]; 50 nM, 20 μl topical twice a day, day 8 post-operation, n = 6 (vehicle 71 ± 3%)): 87 ± 2% | thickness of new epidermis ([1]; day 4, H&E staining, n = 6 (vehicle 119 ± 7)): 58 ± 2 μm | thickness of granulation tissue ([1]; day 4, H&E staining, n = 6 (vehicle 505 ± 46)): 317 ± 82 μm | thickness of new epidermis ([1]; day 8, H&E staining, n = 6 (vehicle 86 ± 7)): 38 ± 10 μm | thickness of granulation tissue ([1]; day 8, H&E staining, n = 6 (vehicle 982 ± 8)): 719 ± 54 μm | regeneration rate of scald wounds ([2]; 20 μl topical, day 12 after operation, n = 6 (vehicle 40 ± 4%)): 78 ± 5% | re-epithelialization rate ([2]; day 8, H&E staining, n = 6 (vehicle 15 ± 3%)): 38 ± 3% | re-epithelialization rate ([2]; day 12, H&E staining, n = 6 (vehicle 42 ± 2%)): almost complete re-epithelialization
